Assay results reported in ChEMBL document CHEMBL1129363, “(S)-13-[(dimethylamino)methyl]-10,11,14,15-tetrahydro-4,9:16, 21-dimetheno-1H, 13H-dibenzo[e,k]pyrrolo[3,4-h][1,4,13]oxadiazacyclohexadecene-1,3(2H)-d ione (LY333531) and related analogues: isozyme selective inhibitors of protein kinase C beta” (J Med Chem, 1996).

Molecular target: Protein kinase C eta type (Homo sapiens, UniProt P24723)
Assay: Inhibition of Protein kinase C eta
Details: not given

Chain of Protein kinase C eta type (P24723 whole entry): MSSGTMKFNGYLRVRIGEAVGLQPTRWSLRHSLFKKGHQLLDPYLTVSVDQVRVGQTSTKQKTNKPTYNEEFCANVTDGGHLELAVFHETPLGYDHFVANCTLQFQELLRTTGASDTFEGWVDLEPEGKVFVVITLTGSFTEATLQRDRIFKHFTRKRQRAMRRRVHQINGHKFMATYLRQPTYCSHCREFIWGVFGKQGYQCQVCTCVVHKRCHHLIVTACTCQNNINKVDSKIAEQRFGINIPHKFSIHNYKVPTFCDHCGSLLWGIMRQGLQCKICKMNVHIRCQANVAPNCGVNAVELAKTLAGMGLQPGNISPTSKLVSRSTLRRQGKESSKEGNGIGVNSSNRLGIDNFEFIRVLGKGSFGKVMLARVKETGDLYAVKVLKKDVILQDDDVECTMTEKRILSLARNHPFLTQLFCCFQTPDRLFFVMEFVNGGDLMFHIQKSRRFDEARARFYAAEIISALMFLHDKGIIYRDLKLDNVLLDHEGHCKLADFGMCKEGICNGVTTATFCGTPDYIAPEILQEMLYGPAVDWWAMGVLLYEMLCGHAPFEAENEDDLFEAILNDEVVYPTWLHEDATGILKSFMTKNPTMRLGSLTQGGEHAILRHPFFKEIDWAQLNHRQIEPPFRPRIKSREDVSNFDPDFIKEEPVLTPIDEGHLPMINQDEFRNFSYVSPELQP

Row | Structure (SMILES) | IC50 [µM]
1 | CNC[C@@H]1CCn2cc(c3ccccc32)C2=C(C(=O)NC2=O)c2cn(c3ccccc23)CCO1 | 0.031
2 | O=C1NC(=O)C2=C1c1cn(c3ccccc13)CCO[C@H](CN1CCOCC1)CCn1cc2c2ccccc21 | 1.7
3 | O=C1NC(=O)C2=C1c1cn(c3ccccc13)CCO[C@H](CNS(=O)(=O)c1ccccc1)CCn1cc2c2ccccc21 | 1.9
4 | O=C1NC(=O)C2=C1c1cn(c3ccccc13)CCO[C@H](CNCc1ccccc1)CCn1cc2c2ccccc21 | 2.5
5 | CN1CCN(C[C@@H]2CCn3cc(c4ccccc43)C3=C(C(=O)NC3=O)c3cn(c4ccccc34)CCO2)CC1 | 2

Molecular target: Protein kinase C gamma type (Homo sapiens, UniProt P05129)
Assay: Inhibition of Protein kinase C gamma
Details: not given

Row | Structure (SMILES) | IC50 [µM]
6 | CNC[C@@H]1CCn2cc(c3ccccc32)C2=C(C(=O)NC2=O)c2cn(c3ccccc23)CCO1 | 0.27
7 | O=C1NC(=O)C2=C1c1cn(c3ccccc13)CCO[C@H](CN1CCOCC1)CCn1cc2c2ccccc21 | 2.5
8 | O=C1NC(=O)C2=C1c1cn(c3ccccc13)CCO[C@H](CNS(=O)(=O)c1ccccc1)CCn1cc2c2ccccc21 | > 5
9 | O=C1NC(=O)C2=C1c1cn(c3ccccc13)CCO[C@H](CNCc1ccccc1)CCn1cc2c2ccccc21 | 6.5
10 | CN1CCN(C[C@@H]2CCn3cc(c4ccccc43)C3=C(C(=O)NC3=O)c3cn(c4ccccc34)CCO2)CC1 | 3.2

System: not listed separately
Assay: Inhibition of rat brain Casein kinase II
Details: not given

Row | Structure (SMILES) | IC50 [µM]
11 | O=C1NC(=O)C2=C1c1cn(c3ccccc13)CCO[C@H](CNS(=O)(=O)c1ccccc1)CCn1cc2c2ccccc21 | > 100
12 | O=C1NC(=O)C2=C1c1cn(c3ccccc13)CCO[C@H](CNCc1ccccc1)CCn1cc2c2ccccc21 | > 100

Molecular target: Proto-oncogene tyrosine-protein kinase Src (Homo sapiens, UniProt P12931)
Sequence (P12931 2-536 limits assumed): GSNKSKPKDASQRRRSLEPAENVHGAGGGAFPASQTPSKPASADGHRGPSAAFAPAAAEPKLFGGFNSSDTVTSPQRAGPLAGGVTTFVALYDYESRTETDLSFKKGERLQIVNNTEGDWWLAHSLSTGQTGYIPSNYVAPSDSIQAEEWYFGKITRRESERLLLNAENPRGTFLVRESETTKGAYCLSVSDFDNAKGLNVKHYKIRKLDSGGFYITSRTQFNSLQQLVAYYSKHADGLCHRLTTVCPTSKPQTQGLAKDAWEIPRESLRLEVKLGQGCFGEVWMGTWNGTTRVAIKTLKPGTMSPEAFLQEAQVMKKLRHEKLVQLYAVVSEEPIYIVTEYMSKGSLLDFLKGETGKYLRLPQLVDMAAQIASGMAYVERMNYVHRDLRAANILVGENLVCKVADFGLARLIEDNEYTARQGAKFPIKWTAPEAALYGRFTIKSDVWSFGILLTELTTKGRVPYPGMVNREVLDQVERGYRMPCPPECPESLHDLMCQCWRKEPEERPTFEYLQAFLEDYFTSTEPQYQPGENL
Assay: Inhibition of src kinase
Details: not given

Row | Structure (SMILES) | IC50 [µM]
13 | O=C1NC(=O)C2=C1c1cn(c3ccccc13)CCO[C@H](CNS(=O)(=O)c1ccccc1)CCn1cc2c2ccccc21 | > 100
14 | O=C1NC(=O)C2=C1c1cn(c3ccccc13)CCO[C@H](CNCc1ccccc1)CCn1cc2c2ccccc21 | > 100

Molecular target: Protein kinase C delta type (Homo sapiens, UniProt Q05655)
Sequence (Q05655 whole entry): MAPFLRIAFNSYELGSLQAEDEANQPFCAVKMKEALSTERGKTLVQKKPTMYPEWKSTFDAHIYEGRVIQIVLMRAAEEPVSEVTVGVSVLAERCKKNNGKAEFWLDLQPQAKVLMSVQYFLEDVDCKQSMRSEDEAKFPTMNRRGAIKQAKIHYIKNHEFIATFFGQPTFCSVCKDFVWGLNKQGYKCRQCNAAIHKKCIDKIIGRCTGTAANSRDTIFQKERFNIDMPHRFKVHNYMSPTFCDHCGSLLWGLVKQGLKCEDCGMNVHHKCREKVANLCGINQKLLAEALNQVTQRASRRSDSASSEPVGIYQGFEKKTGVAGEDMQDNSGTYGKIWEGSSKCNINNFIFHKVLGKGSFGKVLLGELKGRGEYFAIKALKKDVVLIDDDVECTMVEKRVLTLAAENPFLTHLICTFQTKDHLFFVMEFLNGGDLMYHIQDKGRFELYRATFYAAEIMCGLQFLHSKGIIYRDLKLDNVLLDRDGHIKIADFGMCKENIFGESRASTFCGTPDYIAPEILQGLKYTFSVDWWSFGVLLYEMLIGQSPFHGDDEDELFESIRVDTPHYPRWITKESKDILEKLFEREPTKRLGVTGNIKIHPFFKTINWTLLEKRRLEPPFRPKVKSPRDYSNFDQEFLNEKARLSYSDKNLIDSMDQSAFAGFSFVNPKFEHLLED
Assay: Inhibition of Protein kinase C delta
Details: not given

Row | Structure (SMILES) | IC50 [µM]
15 | CNC[C@@H]1CCn2cc(c3ccccc32)C2=C(C(=O)NC2=O)c2cn(c3ccccc23)CCO1 | 0.17
16 | O=C1NC(=O)C2=C1c1cn(c3ccccc13)CCO[C@H](CN1CCOCC1)CCn1cc2c2ccccc21 | 2
17 | O=C1NC(=O)C2=C1c1cn(c3ccccc13)CCO[C@H](CNS(=O)(=O)c1ccccc1)CCn1cc2c2ccccc21 | 0.88
18 | O=C1NC(=O)C2=C1c1cn(c3ccccc13)CCO[C@H](CNCc1ccccc1)CCn1cc2c2ccccc21 | 7.8
19 | CN1CCN(C[C@@H]2CCn3cc(c4ccccc43)C3=C(C(=O)NC3=O)c3cn(c4ccccc34)CCO2)CC1 | 2.8

System: not listed separately
Assay: Concentration for 50% cell death determined by lysosomal staining in the neutral red viability assay.
Details: read-out: Tox50
Method in brief: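 Bovine retinal capillary endothelial cells, passages 3–10, were grown to confluence (10⁵ cells/well) in EGM with 10% FBS. Medium was switched to DME with 10% FBS 24 h before the assay. Compound in DMSO was added for 48 h at 37 °C. Viability was read by neutral red lysosomal staining, and the value is the concentration giving 50% cell death.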

Row | Structure (SMILES) | CC50 [µM]
20 | O=C1NC(=O)C2=C1c1cn(c3ccccc13)CCO[C@H](CN1CCOCC1)CCn1cc2c2ccccc21 | > 20
21 | O=C1NC(=O)C2=C1c1cn(c3ccccc13)CCO[C@H](CNS(=O)(=O)c1ccccc1)CCn1cc2c2ccccc21 | > 2
22 | O=C1NC(=O)C2=C1c1cn(c3ccccc13)CCO[C@H](CNCc1ccccc1)CCn1cc2c2ccccc21 | > 20
23 | CN1CCN(C[C@@H]2CCn3cc(c4ccccc43)C3=C(C(=O)NC3=O)c3cn(c4ccccc34)CCO2)CC1 | > 20

Molecular target: T1, Protein kinase C beta type (Homo sapiens, UniProt P05771)
T1 sequence (P05771 whole entry): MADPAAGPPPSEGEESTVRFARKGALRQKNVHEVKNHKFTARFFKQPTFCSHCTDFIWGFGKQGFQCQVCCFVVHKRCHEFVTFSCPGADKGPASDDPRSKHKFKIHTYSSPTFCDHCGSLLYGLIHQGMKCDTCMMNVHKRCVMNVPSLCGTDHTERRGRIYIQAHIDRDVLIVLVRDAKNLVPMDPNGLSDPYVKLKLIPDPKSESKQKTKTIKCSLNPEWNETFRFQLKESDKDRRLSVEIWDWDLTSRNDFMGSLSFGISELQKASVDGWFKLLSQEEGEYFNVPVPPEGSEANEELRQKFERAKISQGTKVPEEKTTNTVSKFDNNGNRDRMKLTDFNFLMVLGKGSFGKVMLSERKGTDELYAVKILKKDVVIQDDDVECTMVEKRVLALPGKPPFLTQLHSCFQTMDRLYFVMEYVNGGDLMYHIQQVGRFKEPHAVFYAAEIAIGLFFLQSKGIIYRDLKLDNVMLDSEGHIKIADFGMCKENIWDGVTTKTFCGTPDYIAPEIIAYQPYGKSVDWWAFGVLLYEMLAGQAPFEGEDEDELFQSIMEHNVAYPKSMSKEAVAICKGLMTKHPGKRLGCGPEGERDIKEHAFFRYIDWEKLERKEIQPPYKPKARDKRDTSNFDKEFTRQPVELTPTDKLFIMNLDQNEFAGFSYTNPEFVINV
Assay: Inhibition of Protein kinase C beta 2
Details: not given

Row | Structure (SMILES) | IC50 [µM]
24 | O=C1NC(=O)C2=C1c1cn(c3ccccc13)CCO[C@H](CN1CCOCC1)CCn1cc2c2ccccc21 | 0.038
25 | O=C1NC(=O)C2=C1c1cn(c3ccccc13)CCO[C@H](CNCc1ccccc1)CCn1cc2c2ccccc21 | 0.31
26 | CN1CCN(C[C@@H]2CCn3cc(c4ccccc43)C3=C(C(=O)NC3=O)c3cn(c4ccccc34)CCO2)CC1 | 0.024

System: not listed separately
Assay: Effective concentration for 50% inhibition of endothelial cell- based plasminogen activator activity relative to control by beta-PDBu stimulation
Type: functional
Details: not given
Method in brief: (§1)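 Bovine retinal capillary endothelial cells (passages 3–10), grown to confluence (10⁵ cells/well) in EGM with 10% FBS, switched to DME/10% FBS 24 h before assay; treated with 4β-PDBu plus compound in DMSO, 37 °C, 48 h. Lysate (25 mM NH₄OH, 0.5% Triton X-100) incubated with plasminogen and 1 mM chromogenic substrate, 25 °C 45 min, A410 against urokinase/tPA standard curve.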

Row | Structure (SMILES) | EC50 [µM]
27 | CNC[C@@H]1CCn2cc(c3ccccc32)C2=C(C(=O)NC2=O)c2cn(c3ccccc23)CCO1 | 0.24
28 | O=C1NC(=O)C2=C1c1cn(c3ccccc13)CCO[C@H](CNS(=O)(=O)c1ccccc1)CCn1cc2c2ccccc21 | > 2
29 | O=C1NC(=O)C2=C1c1cn(c3ccccc13)CCO[C@H](CNCc1ccccc1)CCn1cc2c2ccccc21 | 4.3

Molecular target: Protein kinase C (PKC)
Assay: Inhibition of rat brain Protein kinase C
Details: not given

Row | Structure (SMILES) | IC50 [µM]
30 | O=C1NC(=O)C2=C1c1cn(c3ccccc13)CCO[C@H](CNS(=O)(=O)c1ccccc1)CCn1cc2c2ccccc21 | 10
31 | O=C1NC(=O)C2=C1c1cn(c3ccccc13)CCO[C@H](CNCc1ccccc1)CCn1cc2c2ccccc21 | 4.2

Molecular target: not listed separately
Assay: Inhibition of Bovine heart cAMP-dependent protein kinase
Parameters: species or system Bos taurus
Details: not given
Method in brief: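 Bovine heart cAMP-dependent kinase catalytic subunit with 200 µg/mL histone type HL substrate in 20 mM HEPES pH 7.5, 10 mM MgCl₂, 30 µM [γ-³²P]ATP; inhibitor in DMSO; 30 °C, 10 min; TCA-stopped, precipitate filtered and scintillation-counted. Average of at least three independent determinations from eight-point titration curves.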

Row | Structure (SMILES) | IC50 [µM]
32 | CNC[C@@H]1CCn2cc(c3ccccc32)C2=C(C(=O)NC2=O)c2cn(c3ccccc23)CCO1 | 49
33 | O=C1NC(=O)C2=C1c1cn(c3ccccc13)CCO[C@H](CNS(=O)(=O)c1ccccc1)CCn1cc2c2ccccc21 | > 100
34 | O=C1NC(=O)C2=C1c1cn(c3ccccc13)CCO[C@H](CNCc1ccccc1)CCn1cc2c2ccccc21 | > 100

Molecular target: T2, Protein kinase C zeta type (Homo sapiens, UniProt Q05513)
T2 sequence (Q05513 whole entry): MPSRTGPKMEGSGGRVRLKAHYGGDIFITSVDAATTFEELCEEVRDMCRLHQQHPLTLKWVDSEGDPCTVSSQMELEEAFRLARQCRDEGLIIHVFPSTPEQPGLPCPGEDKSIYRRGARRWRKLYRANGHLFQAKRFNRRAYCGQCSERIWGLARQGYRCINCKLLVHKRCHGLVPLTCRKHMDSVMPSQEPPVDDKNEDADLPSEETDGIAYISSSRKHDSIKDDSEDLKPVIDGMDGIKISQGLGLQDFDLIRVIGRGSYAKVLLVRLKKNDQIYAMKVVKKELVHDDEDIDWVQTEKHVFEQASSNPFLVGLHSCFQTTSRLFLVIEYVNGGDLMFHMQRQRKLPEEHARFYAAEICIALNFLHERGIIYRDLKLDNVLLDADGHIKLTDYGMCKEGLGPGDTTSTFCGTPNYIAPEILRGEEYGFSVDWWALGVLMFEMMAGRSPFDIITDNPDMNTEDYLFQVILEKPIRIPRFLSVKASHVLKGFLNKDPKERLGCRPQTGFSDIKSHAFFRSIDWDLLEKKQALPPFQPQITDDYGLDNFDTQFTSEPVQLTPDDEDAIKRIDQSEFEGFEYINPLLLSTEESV
Assay: Inhibition of Protein kinase C zeta
Details: not given

Row | Structure (SMILES) | IC50 [µM]
35 | O=C1NC(=O)C2=C1c1cn(c3ccccc13)CCO[C@H](CN1CCOCC1)CCn1cc2c2ccccc21 | > 5
36 | O=C1NC(=O)C2=C1c1cn(c3ccccc13)CCO[C@H](CNS(=O)(=O)c1ccccc1)CCn1cc2c2ccccc21 | > 5
37 | O=C1NC(=O)C2=C1c1cn(c3ccccc13)CCO[C@H](CNCc1ccccc1)CCn1cc2c2ccccc21 | 54
38 | CN1CCN(C[C@@H]2CCn3cc(c4ccccc43)C3=C(C(=O)NC3=O)c3cn(c4ccccc34)CCO2)CC1 | > 5

Molecular target: T1, Protein kinase C beta type
Assay: Inhibition of Protein kinase C beta 1
Details: not given

Row | Structure (SMILES) | IC50 [µM]
39 | O=C1NC(=O)C2=C1c1cn(c3ccccc13)CCO[C@H](CN1CCOCC1)CCn1cc2c2ccccc21 | 0.049
40 | O=C1NC(=O)C2=C1c1cn(c3ccccc13)CCO[C@H](CNCc1ccccc1)CCn1cc2c2ccccc21 | 0.33
41 | CN1CCN(C[C@@H]2CCn3cc(c4ccccc43)C3=C(C(=O)NC3=O)c3cn(c4ccccc34)CCO2)CC1 | 0.03

Molecular target: T3, Protein kinase C epsilon type (Homo sapiens, UniProt Q02156)
T3 sequence (Q02156 whole entry): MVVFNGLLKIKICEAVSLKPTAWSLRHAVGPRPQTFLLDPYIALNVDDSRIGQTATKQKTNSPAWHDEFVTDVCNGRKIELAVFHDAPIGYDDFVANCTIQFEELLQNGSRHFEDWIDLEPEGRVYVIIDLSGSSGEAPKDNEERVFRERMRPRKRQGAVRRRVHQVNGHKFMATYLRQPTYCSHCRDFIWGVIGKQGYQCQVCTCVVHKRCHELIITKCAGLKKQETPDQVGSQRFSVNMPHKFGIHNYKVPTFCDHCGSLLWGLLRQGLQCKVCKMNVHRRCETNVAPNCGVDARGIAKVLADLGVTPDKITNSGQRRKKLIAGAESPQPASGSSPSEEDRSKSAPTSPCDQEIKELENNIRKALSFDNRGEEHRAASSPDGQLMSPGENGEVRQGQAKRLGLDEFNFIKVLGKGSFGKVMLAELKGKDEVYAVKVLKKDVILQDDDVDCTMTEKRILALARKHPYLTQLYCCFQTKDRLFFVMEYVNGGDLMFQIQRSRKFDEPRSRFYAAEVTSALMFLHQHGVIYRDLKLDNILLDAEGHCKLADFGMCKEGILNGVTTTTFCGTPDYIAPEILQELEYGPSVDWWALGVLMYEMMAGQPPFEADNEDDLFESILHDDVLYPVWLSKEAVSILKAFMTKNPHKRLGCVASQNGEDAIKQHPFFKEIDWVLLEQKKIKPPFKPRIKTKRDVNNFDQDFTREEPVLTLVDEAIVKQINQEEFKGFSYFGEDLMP
Assay: Inhibition of Protein kinase C epsilon
Details: not given

Row | Structure (SMILES) | IC50 [µM]
42 | CNC[C@@H]1CCn2cc(c3ccccc32)C2=C(C(=O)NC2=O)c2cn(c3ccccc23)CCO1 | 1.1
43 | O=C1NC(=O)C2=C1c1cn(c3ccccc13)CCO[C@H](CN1CCOCC1)CCn1cc2c2ccccc21 | > 5
44 | O=C1NC(=O)C2=C1c1cn(c3ccccc13)CCO[C@H](CNS(=O)(=O)c1ccccc1)CCn1cc2c2ccccc21 | > 5
45 | O=C1NC(=O)C2=C1c1cn(c3ccccc13)CCO[C@H](CNCc1ccccc1)CCn1cc2c2ccccc21 | 57
46 | CN1CCN(C[C@@H]2CCn3cc(c4ccccc43)C3=C(C(=O)NC3=O)c3cn(c4ccccc34)CCO2)CC1 | > 5

System: not listed separately
Assay: Effective concentration for 50% inhibition of Endothelial cell- based plasminogen activator activity relative to control by beta-PDBu stimulation
Type: functional
Details: not given
Method in brief: as §1

Row | Structure (SMILES) | EC50 [µM]
47 | CN1CCN(C[C@@H]2CCn3cc(c4ccccc43)C3=C(C(=O)NC3=O)c3cn(c4ccccc34)CCO2)CC1 | 0.55

Molecular target: Protein kinase C alpha type (Homo sapiens, UniProt P17252)
Assay: Inhibition of Protein kinase C alpha
Details: not given

Row | Structure (SMILES) | IC50 [µM]
48 | O=C1NC(=O)C2=C1c1cn(c3ccccc13)CCO[C@H](CNS(=O)(=O)c1ccccc1)CCn1cc2c2ccccc21 | > 5
49 | O=C1NC(=O)C2=C1c1cn(c3ccccc13)CCO[C@H](CNCc1ccccc1)CCn1cc2c2ccccc21 | 6.3

System: not listed separately
Assay: Effective dose against plasminogen activator activity stimulated by phorbol ester in endothelial cells
Type: functional
Details: Endothelial cell; read-out: ED50 (the source's name)

Row | Structure (SMILES) | EC50 [µM]
50 | CNC[C@@H]1CCn2cc(c3ccccc32)C2=C(C(=O)NC2=O)c2cn(c3ccccc23)CCO1 | 0.24
51 | O=C1NC(=O)C2=C1c1cn(c3ccccc13)CCO[C@H](CN1CCOCC1)CCn1cc2c2ccccc21 | 3.5
52 | O=C1NC(=O)C2=C1c1cn(c3ccccc13)CCO[C@H](CNS(=O)(=O)c1ccccc1)CCn1cc2c2ccccc21 | > 2
53 | O=C1NC(=O)C2=C1c1cn(c3ccccc13)CCO[C@H](CNCc1ccccc1)CCn1cc2c2ccccc21 | 4.3
54 | CN1CCN(C[C@@H]2CCn3cc(c4ccccc43)C3=C(C(=O)NC3=O)c3cn(c4ccccc34)CCO2)CC1 | 0.55
